This is an account of results in ChEMBL document CHEMBL4715752, “Synthesis and anti-leishmanial evaluation of 1-phenyl-2,3,4,9-tetrahydro-1H-β-carboline derivatives against Leishmania infantum” (Eur J Med Chem, 2016).

Data set [1] deals with Leishmania infantum. The experiment in a line: Antileishmanial activity against Leishmania infantum BCN150 promastigotes expressing IFP1.4 assessed as inhibition of parasite growth by measuring the infrared fluorescence incubated for 48 hrs. In kind it is functional, organism-based. The conditions noted are these: BCN150, 48 h. An outline of the steps: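 Transgenic infrared-fluorescent L. infantum BCN150 promastigotes in 96-well plates. 200 µL culture per well at 1 × 10^6 with graded compound concentrations (1, 10, 100). Incubated 48 h at 26 °C, then promastigote growth assessed.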

The test system of data set [2] is Leishmania infantum. Put plainly: Antileishmanial activity against Leishmania infantum BCN150 amastigotes expressing IFP1.4 infected in BALB/c mouse splenocytes incubated for 72 hrs by infrared fluorescence imaging analysis. As to conditions: BCN150, Splenocyte. In kind it is functional, organism-based. A digest of the protocol:
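Spleens from female BALB/c mice infected intraperitoneally. Splenocytes washed 3x in PBS and seeded in 384-well plates in RPMI, 20% FCS, 1 mM pyruvate, vitamins, 10 mM HEPES, penicillin/streptomycin. Wells set by fixed IR fluorescence per well, not by cell count. Compounds at various concentrations for 72 h. Fluorescence read at 700 nm on an infrared imager.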

A short description of data set [3]: Cytotoxicity against mouse splenocytes by alamar blue assay. In kind it is cell-based, Splenocyte. On the technique in general: Resazurin is reduced to fluorescent resorufin, in cell work by metabolically active cells.
Data set [4] is described as follows: Selectivity index, ratio of CC50 for mouse splenocytes to IC50 for Leishmania infantum BCN150 amastigotes expressing IFP1.4 infected in BALB/c mouse splenocytes. In kind it is toxicity, cell-based. As to conditions: read-out: Ratio CC50/IC50.
Data set [5] is described as follows: Selectivity index, ratio of CC50 for mouse splenocytes to IC50 for Leishmania infantum BCN150 promastigotes expressing IFP1.4. It counts as toxicity. As to conditions: read-out: Ratio CC50/IC50.
In data set [6] the test system is Leishmania infantum. The experiment in a line: Antileishmanial activity against late log phase promastigote stage of Leishmania infantum MHOM/FR/78/LEM75 assessed as inhibition of parasite growth incubated for 48 hrs by hemocytometer counting method. The conditions noted are these: MHOM/FR/78/LEM75, 48 h. In kind it is functional, organism-based.

The structures appear in SMILES notation. ≈ marks a conversion by molar mass, not a printed value.

In the case of `O=C(CN1CCc2c([nH]c3ccccc23)C1c1ccccc1)Nc1cccc([N+](=O)[O-])c1` (configuration not stated), the values for the IC50 in the data set with Leishmania infantum [1] and with Leishmania infantum [2] were more than 100 µM and 870 nM, respectively. In data set [3], this compound returned a CC50 of more than 200 µM. Also, the selectivity ratio in data set [4] is more than 230.

As to `Cc1cccc(NC(=O)CN2CCc3c([nH]c4ccccc34)C2c2ccccc2)c1` (configuration not stated), the IC50 turned out to be 7.63 µM with Leishmania infantum [1] and 1480 nM in the data set with Leishmania infantum [2]. The selectivity ratio in data set [5] was more than 26.2; in data set [4] it was more than 135. Also, the CC50 in data set [3] was more than 200 µM.

As to `COc1cccc(NC(=O)CN2CCc3c([nH]c4ccccc34)C2c2ccccc2)c1` (configuration not stated), the IC50 came out at 14.6 µM in the data set on Leishmania infantum [1] and 1230 nM in the data set with Leishmania infantum [2]. Further, the selectivity ratio in data set [5] is more than 13.7; in data set [4], more than 163. Also, the CC50 in data set [3] is more than 200 µM.

Turning to `Cc1ccccc1NC(=O)CN1CCc2c([nH]c3ccccc23)C1c1ccccc1` (configuration not stated), the IC50 in the data set with Leishmania infantum [1] amounted to 10.4 µM; in the data set with Leishmania infantum [2], 670 nM. In addition, the values for the selectivity ratio in data set [5] and in data set [4] were more than 19.2 and more than 298, respectively. The compound further showed a CC50 in data set [3] of more than 200 µM.

Consider `O=C(CN1CCc2c([nH]c3ccccc23)C1c1ccccc1)Nc1ccc([N+](=O)[O-])cc1` (configuration not stated), for which the IC50 with Leishmania infantum [1] came to 8.1 µM; with Leishmania infantum [2] it was 5290 nM. Moreover, the figures for the selectivity ratio in data set [5] and in data set [4] were more than 24.7 and more than 37.8, respectively. This compound came in with a CC50 in data set [3] of more than 200 µM.

For `Cc1ccc(NC(=O)CN2CCc3c([nH]c4ccccc34)C2c2ccccc2)c(C)c1` (configuration not stated), the IC50 in the data set with Leishmania infantum [1] is 16.9 µM; in the data set on Leishmania infantum [2], 2640 nM. In addition, the selectivity ratio was more than 11.8 in data set [5] and more than 75.8 in data set [4]. Moreover, in data set [3], the CC50 was more than 200 µM.

On to `O=C(CN1CCc2c([nH]c3ccccc23)C1c1ccccc1)Nc1ccc(F)cc1` (configuration not stated), for which the IC50 amounted to 15.1 µM in the data set with Leishmania infantum [1] and 4160 nM in the data set on Leishmania infantum [2]. Further, the figures for the selectivity ratio in data set [5] and in data set [4] were more than 13.2 and more than 48.1, respectively. Also, in data set [3], the CC50 was more than 200 µM.

On to `COc1ccc(NC(=O)CN2CCc3c([nH]c4ccccc34)C2c2ccccc2)cc1` (configuration not stated), for which the IC50 is more than 100 µM in the data set on Leishmania infantum [1] and 6460 nM in the data set with Leishmania infantum [2]. The same compound registered a CC50 in data set [3] of more than 200 µM. The selectivity ratio in data set [4] is more than 30.9.

In the case of `O=C(CN1CCc2c([nH]c3ccccc23)C1c1ccccc1)Nc1cccc2ccccc12` (configuration not stated), the IC50 is more than 100 µM with Leishmania infantum [1] and 2250 nM with Leishmania infantum [2]. Besides, the CC50 in data set [3] was more than 200 µM. In addition, the selectivity ratio in data set [4] was more than 88.9.

`COc1ccccc1NC(=O)CN1CCc2c([nH]c3ccccc23)C1c1ccccc1` (configuration not stated): the values for the IC50 in the data set with Leishmania infantum [1] and in the data set on Leishmania infantum [2] were 1.99 µM and 5350 nM, respectively. Also, the selectivity ratio in data set [5] was more than 100; in data set [4], more than 37.4. The same compound registered a CC50 in data set [3] of more than 200 µM.

With `O=C(CN1CCc2c([nH]c3ccccc23)C1c1ccccc1)Nc1ccccc1` (configuration not stated), the IC50 came out at 12.4 µM in the data set on Leishmania infantum [1] and 1680 nM in the data set on Leishmania infantum [2]. Besides, the selectivity ratio in data set [5] was more than 16.2; in data set [4] it was more than 119. In data set [3], the CC50 is more than 200 µM.

For `O=C(CN1CCc2c([nH]c3ccccc23)C1c1ccccc1)Nc1ccc(Cl)cc1` (configuration not stated), the 50% inhibitory concentration (IC50) was 15.1 µM in the data set on Leishmania infantum [1] and 3750 nM in the data set with Leishmania infantum [2]. In addition, the selectivity ratio in data set [5] came out at 9.64; in data set [4] it was 38.9. The compound also displayed a CC50 in data set [3] of 146 µM.

As for `O=C(CN1CCc2c([nH]c3ccccc23)C1c1ccccc1)Nc1cccc(C(F)(F)F)c1` (configuration not stated), the IC50 worked out at 45.2 µM in the data set with Leishmania infantum [1] and 2020 nM with Leishmania infantum [2]. The selectivity ratio in data set [5] is more than 4.43; in data set [4], more than 99. Moreover, the CC50 in data set [3] is more than 200 µM.

Regarding `C/C=C1\CCN2CCc3c([nH]c4ccccc34)[C@H]2[C@@H]1[C@@H](C(=O)OC)[C@H]1NCCc2c1[nH]c1ccccc21`, the IC50 in the data set with Leishmania infantum [6] was 1.56 µg/mL (≈ 3.15 µM).

`O=C(CN1CCc2c([nH]c3ccccc23)C1c1ccccc1)Nc1cccc(Cl)c1` (configuration not stated): the IC50 in the data set with Leishmania infantum [1] stood at 6.68 µM; in the data set on Leishmania infantum [2], 1510 nM. The selectivity ratio in data set [5] is more than 29.9; in data set [4], more than 132. In addition, the CC50 in data set [3] was more than 200 µM.

`O=C(CN1CCc2c([nH]c3ccccc23)C1c1ccccc1)Nc1ccccc1Cl` (configuration not stated): the IC50 in the data set on Leishmania infantum [1] amounted to 20.7 µM; in the data set on Leishmania infantum [2] it was 1050 nM. Besides, the selectivity ratio in data set [5] is more than 9.67; in data set [4] it was more than 190. In data set [3], this compound gave a CC50 of more than 200 µM.

As to `Cc1ccc(NC(=O)CN2CCc3c([nH]c4ccccc34)C2c2ccccc2)cc1` (configuration not stated), the results for the IC50 in the data set with Leishmania infantum [1] and in the data set on Leishmania infantum [2] were 19.2 µM and 6310 nM, respectively. Also, the selectivity ratio was more than 10.4 in data set [5] and more than 31.7 in data set [4]. For the same compound, the CC50 in data set [3] was more than 200 µM.

On to `C[C@@H]1[C@H](O)[C@@H](C)/C=C/C=C/C=C/C=C/C=C/C=C/C=C/[C@H](O[C@@H]2O[C@H](C)[C@@H](O)[C@H](N)[C@@H]2O)C[C@@H]2O[C@](O)(C[C@@H](O)C[C@@H](O)[C@H](O)CC[C@@H](O)C[C@@H](O)CC(=O)O[C@H]1C)C[C@H](O)[C@H]2C(=O)O` [AMPHOTERICIN B], for which the selectivity ratio was more than 260 in data set [5] and more than 62.5 in data set [4]. In the data set on Leishmania infantum [2], this compound displayed an IC50 of 320 nM. The compound further had a CC50 in data set [3] of more than 20 µM.

The term IC50 denotes the midpoint of a concentration-inhibition curve. For orientation: CC50 means the concentration at which the toxic effect on the cells reaches its halfway point.
